1 molecule from ChEMBL document CHEMBL2021876, “New pyridobenzoxazepine derivatives derived from 5-(4-methylpiperazin-1-yl)-8-chloro-pyrido[2,3-b][1,5]benzoxazepine (JL13): chemical synthesis and pharmacological evaluation” (J Med Chem, 2012) can be followed below.

Test [1] concerns Caudate-putamen. Briefly: In vivo displacement of [3H]SCH-23390 from dopamine D1 receptor in Sprague-Dawley rat medial part of caudate putamen at 13.75 mg/kg, ip qd for 28 days by autoradiography relative to control. The format is functional. As to conditions: route intraperitoneal. The procedure, abridged: (§1)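 Forebrain sections from male Sprague-Dawley rats (N = 8/group) after 28 days of daily ip injections versus vehicle. Incubation 1 h RT in 50 mM Tris-HCl pH 7.4, 120 mM NaCl, 5 mM KCl, 2 mM CaCl2, 1 mM MgCl2 with 1 nM [3H]SCH-23390 and 100 nM ketanserin. Nonspecific: 1 μM cis-flupenthixol. Saturating conditions; fmol/mg tissue, % of control.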
In general terms: Loss of bound radioactivity is the signal in a displacement assay; it reports binding, not function.

Test [2] concerns Hippocampus. Nature of the test: In vivo displacement of [3H]8-OH-DPAT from 5HT1A receptor in Sprague-Dawley rat hippocampus CA3 region at 13.75 mg/kg, ip qd for 28 days by autoradiography relative to control. Particulars: route intraperitoneal. Format: functional. The procedure, abridged: (§2)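 Male Sprague-Dawley rats (200−225 g, N = 8/group) dosed ip once daily for 28 days, vehicle controls, decapitated; 10 μm frozen coronal sections. Preincubation 1 h RT in 50 mM Tris-HCl pH 7.6, 0.1% ascorbic acid, 4 mM CaCl2, 10 μM pargyline; then 1 h RT with 2.0 nM [3H]8-OH-DPAT. Nonspecific: 1 μM 5-HT. Saturating conditions; binding in fmol/mg tissue, % of control, mean ± SEM.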

For test [3], the system named is Caudate-putamen. Nature of the test: In vivo displacement of [3H]Nemonapride from dopamine D2 receptor in Sprague-Dawley rat lateral of caudate putamen at 13.75 mg/kg, ip qd for 28 days by autoradiography relative to control. The format is functional. Particulars: route intraperitoneal. The procedure, abridged: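 Male Sprague-Dawley rats, N = 8/group, daily ip dosing for 28 days with vehicle controls; cryostat sections (10 μm) preincubated 1 h RT. Incubation 1 h RT in 50 mM Tris-HCl pH 7.4, 120 mM NaCl, 5 mM KCl, 2 mM CaCl2, 1 mM MgCl2 with 1 nM [3H]nemonapride, 0.5 μM DTG, 0.1 μM pindolol. Nonspecific: 10 μM S(−)-sulpiride. Values fmol/mg tissue, % of control.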

A short description of test [4]: In vivo displacement of [3H]SCH-23390 from dopamine D1 receptor in Sprague-Dawley rat medial-prefrontal cortex at 13.75 mg/kg, ip qd for 28 days by autoradiography relative to control. Format: functional. Particulars: route intraperitoneal. The procedure, abridged: as §1
Test [5] deals with Serotonin 1a (5-HT1a) receptor/Adrenergic receptor alpha-1 (Rattus norvegicus) (UniProt P15823+P23944+P43140+P19327). Briefly: In vivo displacement of [3H]8-OH-DPAT from 5HT1A receptor in Sprague-Dawley rat medial-prefrontal cortex at 13.75 mg/kg, ip qd for 28 days by autoradiography relative to control. The format is functional, organism-based. Details: dose 13.75 mg/kg. The procedure, abridged: as §2

Test [6] deals with Hippocampus. Briefly: In vivo displacement of [3H]8-OH-DPAT from 5HT1A receptor in Sprague-Dawley rat hippocampus CA1 region at 13.75 mg/kg, ip qd for 28 days by autoradiography relative to control. The format is functional. Particulars: route intraperitoneal. The procedure, abridged:
as §2

The subject of test [7] is Caudate-putamen. Briefly: In vivo displacement of [3H]Nemonapride from dopamine D4 receptor in Sprague-Dawley rat lateral part of caudate putamen at 13.75 mg/kg, ip qd for 28 days by autoradiography relative to control. As to conditions: route intraperitoneal. Format: functional.
Test [8] is described as follows: In vivo displacement of [3H]Ketanserin from 5HT2A receptor in Sprague-Dawley rat medial-prefrontal cortex at 13.75 mg/kg, ip qd for 28 days by autoradiography relative to control. As to conditions: route intraperitoneal. Format: functional. The procedure, abridged:
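Rats (male Sprague-Dawley, N = 8/group) given daily ip injections for 28 days versus vehicle. Brain sections preincubated 1 h RT in 50 mM Tris-HCl pH 7.7, then 1 h RT with 3.0 nM [3H]ketanserin plus 1 μM prazosin and 100 nM tetrabenazine. Nonspecific: 1 μM methysergide. Washes 2 × 30 min ice-cold. Readout fmol/mg tissue as % of control, mean ± SEM.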

In general, inhibition in vivo refers to the relative decrease from the control value, in per cent. What is called inhibition is the drop in the measured response relative to a control, in per cent. Turning to `Clc1ccc2c(c1)N=C(N1CCNCC1)c1cccnc1O2`, the inhibition in vivo at 13.75 mg/kg in the test on Caudate-putamen [1] stood at 131%; in the test with Hippocampus [2], 105%; with Caudate-putamen [3] it was 98%; in test [4], 97%; with Hippocampus [6], 95%; with Caudate-putamen [7], 152%. The inhibition in vivo at 13.75 mg/kg in test [8] was determined as 56%. The inhibition in test [5] is 137%.
